Source: ChEMBL document CHEMBL4145448, “Broad activity of diphenyleneiodonium analogues against Mycobacterium tuberculosis, malaria parasites and bacterial pathogens” (Eur J Med Chem, 2018)
In brackets after ≈: the same amount, converted by molar mass.

How the values were obtained:
[1] = Cytotoxicity against human HepG2 cells after 24 hrs in presence of 1% FBS by resazurin dye based assay; format: cell-based
Outline: (§1)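 HepG2 cells seeded at 4000/well in DMEM with 1% FBS and allowed to attach for 24 h at 37 °C, 5% CO2. Compounds added from 300 to 0.14 µM in 3-fold steps and incubated 24 h. 10 µM resazurin added for 2 h, fluorescence read at ex/em 560/590. Percent viability computed relative to untreated and negative controls, duplicate wells.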

[2] = tested on: Plasmodium falciparum; assay: Growth inhibition of CQ-sensitive GFP-fused Plasmodium falciparum D10 after 90 hrs by ethidium bromide staining based flow cytometry; format: functional, organism-based; conditions: D10, 90 h
Outline: (§2)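 Parasites cultured in human O+ erythrocytes in RPMI-HEPES pH 7.4 with hypoxanthine, NaHCO3, gentamicin and 0.5% Albumax II under 1% O2/4% CO2 at 37 °C. Synchronised to rings with heparin plus sorbitol. Set up at 1% parasitaemia and 1% haematocrit with 10x compound added. Cultured 90 h to next-cycle trophozoites. Stained with 10 µg/mL ethidium bromide for 1 h, washed, parasitaemia counted by flow cytometry with GFP gating.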

[3] = Cytotoxicity against human HepG2 cells after 24 hrs in presence of 10% FBS by resazurin dye based assay; format: cell-based
Outline: as §1, with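 “10%” for “1%”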

[4] = Selectivity index, ratio of CC50 for human HepG2 cells in presence of 1% FBS to IC50 for CQ-sensitive GFP-fused Plasmodium falciparum D10; format: toxicity; conditions: read-out: Ratio IC50
[5] = Selectivity index, ratio of CC50 for human HepG2 cells in presence of 10% FBS to MIC for Mycobacterium tuberculosis H37Rv ATCC 25618; format: toxicity; conditions: read-out: Selectivity Index
[6] = tested on: Mycobacterium tuberculosis; assay: Antimycobacterial activity against Mycobacterium tuberculosis H37Rv ATCC 25618 after 7 days by resazurin dye based assay; format: functional; conditions: H37Rv ATCC 25618, 168 h
Outline: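 H37Rv grown at 37 °C in 7H9 with 10% ADC, 0.5% glycerol and 0.02% tyloxapol. Compounds serially diluted in water, 0 to 10 µM, in triplicate. Culture adjusted to OD600 0.001 and incubated 7 days at 37 °C. Resazurin (0.05% w/v) added for 4-24 h and fluorescence read at 590 nm. MIC is the lowest concentration giving complete growth inhibition versus untreated. Rifampicin served as control.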

[7] = Selectivity index, ratio of CC50 for human HepG2 cells in presence of 10% FBS to IC50 for CQ-sensitive GFP-fused Plasmodium falciparum D10; format: toxicity; conditions: read-out: Ratio IC50
[8] = Selectivity index, ratio of CC50 for human HepG2 cells in presence of 1% FBS to MIC for Mycobacterium tuberculosis H37Rv ATCC 25618; format: toxicity; conditions: read-out: Selectivity Index
[9] = Selectivity index, ratio of CC50 for human HepG2 cells in presence of 1% FBS to IC50 for drug-resistant GFP-fused Plasmodium falciparum D10; format: toxicity; conditions: read-out: Ratio IC50
[10] = tested on: Plasmodium falciparum; assay: Growth inhibition of […] GFP-fused Plasmodium falciparum D10 after 90 hrs by ethidium bromide staining based flow cytometry; format: functional, organism-based; conditions: D10, 90 h; outline: as §2
[11] = Selectivity index, ratio of CC50 for human HepG2 cells in presence of 10% FBS to IC50 for drug-resistant GFP-fused Plasmodium falciparum D10; format: toxicity; conditions: read-out: Ratio IC50

For `COc1ccc(Cl)c2c1[I+]c1ccccc1-2`, the CC50 at 24 h [1] was 0.15 µM, the IC50 [2] was 0.13 µM and the CC50 at 24 h [3] was 0.224 µM. For the same compound, the selectivity ratio [4] was 1.2, the selectivity ratio [5] was 0.44 and the MIC [6] was 0.51 µM. The selectivity ratio [7] was 1.75 and the selectivity ratio [8] was 0.31.
For `Clc1ccc(Cl)c2c1[I+]c1ccccc1-2`, the CC50 at 24 h [1] was 0.894 µM, the IC50 [2] was greater than 1 µM and the CC50 at 24 h [3] was 1.85 µM. It also gave a selectivity ratio [5] of 3.7, an MIC [6] of 0.5 µM and a selectivity ratio [8] of 1.8.
For `FC(F)(F)Oc1cccc2c1-c1ccccc1[I+]2`, the CC50 at 24 h [1] was 0.0503 µM, the IC50 [2] was 0.13 µM and the CC50 at 24 h [3] was 0.251 µM. The selectivity ratio [4] was 0.39, the selectivity ratio [5] was 0.99 and the MIC [6] was 0.25 µM. It also gave a selectivity ratio [7] of 1.9 and a selectivity ratio [8] of 0.21.
In the case of `Fc1cccc2c1-c1c(F)cccc1[I+]2`, the CC50 at 24 h [1] is reported as 0.0886 µM, the IC50 [2] is reported as 0.84 µM and the CC50 at 24 h [3] is reported as 0.161 µM. For the same compound, the selectivity ratio [4] was 0.11, the selectivity ratio [5] was 0.58 and the MIC [6] was 0.28 µM. It also gave a selectivity ratio [7] of 0.19 and a selectivity ratio [8] of 0.32.
`FC(F)(F)c1cccc2c1-c1ccccc1[I+]2` gave a CC50 at 24 h [1] of 0.0236 µM, a selectivity ratio [9] of 0.18 and an IC50 [2] of 0.13 µM. It also gave a CC50 at 24 h [3] of 0.0947 µM, a selectivity ratio [4] of 0.18 and a selectivity ratio [5] of 0.36. It also gave an IC50 [10] of 0.14 µM, an MIC [6] of 0.26 µM and a selectivity ratio [7] of 0.72. It also gave a selectivity ratio [11] of 0.7 and a selectivity ratio [8] of 0.09.
For `Fc1ccc(Cl)c2c1[I+]c1ccccc1-2`, the CC50 at 24 h [1] was 0.93 µM, the IC50 [2] was greater than 1 µM and the CC50 at 24 h [3] was 2.72 µM. For the same compound, the selectivity ratio [5] was 10, the MIC [6] was 0.27 µM and the selectivity ratio [8] was 3.4.
Compound `Fc1cccc2c1-c1cccc(Cl)c1[I+]2` has a CC50 at 24 h [1] of 0.0524 µM, an IC50 [2] of 0.19 µM and a CC50 at 24 h [3] of 0.386 µM. It also gave a selectivity ratio [4] of 0.28, a selectivity ratio [5] of 1.4 and an MIC [6] of 0.27 µM. It also gave a selectivity ratio [7] of 2.1 and a selectivity ratio [8] of 0.19.
Work on `Clc1cccc2c1[I+]c1cccc(Cl)c1-2` yielded a CC50 at 24 h [1] of 0.0846 µM, an IC50 [2] of 0.36 µM and a CC50 at 24 h [3] of 0.544 µM. It also gave a selectivity ratio [4] of 0.23, a selectivity ratio [5] of 2.1 and an MIC [6] of 0.26 µM. For the same compound, the selectivity ratio [7] was 1.5 and the selectivity ratio [8] was 0.32.
`Cc1cccc2c1-c1cccc(Cl)c1[I+]2` showed a CC50 at 24 h [1] of 0.0601 µM, an IC50 [2] of 0.11 µM and a CC50 at 24 h [3] of 0.486 µM. It also gave a selectivity ratio [4] of 0.63, a selectivity ratio [5] of 1.8 and an MIC [6] of 0.27 µM. The selectivity ratio [7] was 5.1 and the selectivity ratio [8] was 0.22.
For `CO[C@H]1/C=C/O[C@@]2(C)Oc3c(C)c(O)c4c(O)c(c(/C=N/N5CCN(C)CC5)c(O)c4c3C2=O)NC(=O)/C(C)=C\C=C\[C@H](C)[C@H](O)[C@@H](C)[C@@H](O)[C@@H](C)[C@H](OC(C)=O)[C@@H]1C` [RIFAMPIN], the MIC [6] was 0.3 to 0.61 µM (≈ 0.247 to 0.502 µg/mL).
With `Fc1cccc2c1-c1c(Cl)cccc1[I+]2` the CC50 at 24 h [1] was 0.392 µM, the IC50 [2] was greater than 1 µM and the CC50 at 24 h [3] was 0.833 µM. The selectivity ratio [5] was 0.8, the MIC [6] was 1 µM and the selectivity ratio [7] was less than 0.83. The selectivity ratio [8] was 0.38.
In the case of `Cc1ccc(Cl)c2c1[I+]c1ccccc1-2`, the CC50 at 24 h [1] is reported as 0.093 µM, the IC50 [2] is reported as 0.11 µM and the CC50 at 24 h [3] is reported as 0.349 µM. It also gave a selectivity ratio [4] of 0.82, a selectivity ratio [5] of 2.8 and an MIC [6] of 0.13 µM. The selectivity ratio [7] was 3.1 and the selectivity ratio [8] was 0.74.
